Assay results published in ChEMBL document CHEMBL3102735, “Enhancing the pharmacodynamic profile of a class of selective COX-2 inhibiting nitric oxide donors” (Bioorg Med Chem, 2014).

Columns and labels:
Mus musculus [1] = assay: Analgesic activity in Swiss albino mouse assessed as reduction of acetic acid-induced writhing at 10 mg/kg, po measured every 10 mins after 5 mins of administration relative to control; type: functional; set-up: scale not given: the % may be the effect or the level left
In short: (§1)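 Male Swiss albino mice (23–25 g), compound given orally in CMC vehicle; writhing induced by 0.6% acetic acid (10 mL/kg) ip. Stretching movements counted for 10 min, starting 5 min after administration; percent reduction versus CMC-treated animals.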

Rattus norvegicus [2] = assay: Volume of distribution at steady state in Wistar rat at 10 mg/kg, iv by LC-MS/MS analysis; type: ADME, organism-based; set-up: dose 10 mg/kg, route intravenous; details: in vivo
J774 = assay: Selectivity index, ratio of IC50 for COX-1 to IC50 for COX-2 in mouse J774 cells; type: cell-based
In short: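 J774 macrophages stimulated 24 h with E. coli LPS (10 µg/mL) to induce COX-2, with or without compound (0.01–10 µM); supernatant PGE2 by RIA. Triplicate wells, three experiments, percent inhibition versus control, IC50 by sigmoidal fit; selectivity as COX-1/COX-2 IC50 ratio.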

Rattus norvegicus [3] = assay: Drug metabolism in Wistar rat plasma assessed as 2-(1-(4-fluorophenyl)-2-methyl-5-(4-(methylsulfonyl)phenyl)-1H-pyrrol-3-yl)-N-(2-hydroxyethyl)acetamide metabolite at 10 mg/kg, po up to 6 hrs by LC-MS/MS analysis; type: ADME, organism-based; set-up: dose 10 mg/kg, route oral; details: in vivo
In short: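 Male Han Wistar rats, three per route, single 10 mg/kg/5 mL dose iv or po in 5% DMSO, 5% Cremophor EL, 0.1% Tween 80 in 150 mM phosphate buffer pH 7. Jugular-vein blood sampled, plasma methanol-precipitated, parent and hydroxy metabolite quantified by LC–MS/MS in positive ESI MRM mode (LLOQ 1–15 ng/mL).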

Mus musculus [4] = assay: Analgesic activity in Swiss albino mouse assessed as reduction of acetic acid-induced writhing at 40 mg/kg, po measured every 10 mins after 5 mins of administration relative to control; type: functional; set-up: scale not given: the % may be the effect or the level left; in short: as §1
Liver = assay: Induction of nitric oxide production in Wistar rat liver homogenate assessed as NOx level at 1 mM; type: functional, tissue-based; details: TDE = time-dependent effect
[5] = target: T1, Prostaglandin G/H synthase 2 (Mus musculus) (UniProt Q05769); assay: Inhibition of LPS-induced COX-2 in mouse J774 cells using arachidonic acid as substrate assessed as inhibition of prostaglandin E2 production at 10 uM preincubated for 15 mins followed by substrate addition measured after 30 mins by RIA; type: cell-based
T1 sequence (whole entry): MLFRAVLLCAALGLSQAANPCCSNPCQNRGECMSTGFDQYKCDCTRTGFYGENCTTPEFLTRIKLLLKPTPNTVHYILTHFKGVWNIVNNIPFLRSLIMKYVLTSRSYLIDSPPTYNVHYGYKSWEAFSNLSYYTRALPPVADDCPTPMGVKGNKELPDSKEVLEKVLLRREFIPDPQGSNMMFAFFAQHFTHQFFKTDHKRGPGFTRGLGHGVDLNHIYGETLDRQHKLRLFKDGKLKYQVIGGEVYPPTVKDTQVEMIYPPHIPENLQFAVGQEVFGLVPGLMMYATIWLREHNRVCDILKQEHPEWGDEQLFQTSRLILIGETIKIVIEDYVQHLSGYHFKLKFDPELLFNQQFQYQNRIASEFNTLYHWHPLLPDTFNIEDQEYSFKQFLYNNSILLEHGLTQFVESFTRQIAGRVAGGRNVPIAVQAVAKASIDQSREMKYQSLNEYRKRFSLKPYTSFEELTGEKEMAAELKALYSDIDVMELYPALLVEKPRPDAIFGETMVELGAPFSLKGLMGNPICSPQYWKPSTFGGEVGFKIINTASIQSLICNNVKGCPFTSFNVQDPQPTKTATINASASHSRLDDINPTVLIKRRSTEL

[6] = Metabolic stability in Sprague-Dawley rat plasma assessed as compound remaining after 30 mins by LC-MS/MS analysis; type: ADME, cell-free; details: read-out: Stability
In short: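 Compound (12 µL of 1 mM DMSO solution into 588 µL medium) incubated in PBS pH 7.4, pepsin-free SGF pH 1.5, or EDTA rat plasma. Aliquots taken at 0, 30, 60, 120 min and quenched with ice-cold acetonitrile containing internal standard; parent remaining as percent.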

Mus musculus [7] = assay: Antihyperalgesic activity in Swiss albino mouse assessed as reduction in carrageenan-induced inflammation at 20 mg/kg, po after 30 mins relative to control; type: functional; set-up: scale not given: the % may be the effect or the level left
[8] = target: T2, Prostaglandin G/H synthase 1 (Mus musculus, UniProt P22437); assay: Inhibition of COX-1 in mouse J774 cells using arachidonic acid as substrate assessed as inhibition of prostaglandin E2 production preincubated for 15 mins followed by substrate addition measured after 30 mins by RIA; type: cell-based
T2 sequence (P22437 whole entry): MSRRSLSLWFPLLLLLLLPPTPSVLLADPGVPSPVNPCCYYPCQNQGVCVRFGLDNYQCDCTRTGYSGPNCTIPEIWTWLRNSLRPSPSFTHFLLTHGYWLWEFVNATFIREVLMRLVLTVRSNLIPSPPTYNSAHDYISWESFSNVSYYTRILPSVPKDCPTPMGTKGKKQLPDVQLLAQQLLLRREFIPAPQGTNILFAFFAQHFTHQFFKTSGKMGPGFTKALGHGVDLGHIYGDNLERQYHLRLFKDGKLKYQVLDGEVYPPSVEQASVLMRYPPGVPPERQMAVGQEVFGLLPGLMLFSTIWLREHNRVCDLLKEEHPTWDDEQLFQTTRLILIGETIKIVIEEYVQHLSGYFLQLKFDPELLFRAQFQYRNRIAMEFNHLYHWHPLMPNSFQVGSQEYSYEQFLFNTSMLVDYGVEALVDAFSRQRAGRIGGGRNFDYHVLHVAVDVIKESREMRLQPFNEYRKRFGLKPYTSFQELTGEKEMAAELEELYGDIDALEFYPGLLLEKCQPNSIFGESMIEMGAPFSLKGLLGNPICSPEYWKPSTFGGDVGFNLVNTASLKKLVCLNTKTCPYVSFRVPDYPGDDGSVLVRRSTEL
In short: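 J774 murine macrophages pretreated 15 min with compound (10 µM; lower concentrations 0.01–1 µM where needed), then incubated 30 min at 37 °C with 15 µM arachidonic acid; supernatant PGE2 measured by RIA. Triplicate wells, mean of three experiments of percent inhibition versus control; IC50 by sigmoidal fit.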

[9] = Stability of the compound in simulated gastric fluid assessed as compound remaining at pH 1.5 after 120 mins by LC-MS/MS analysis; type: physicochemical; details: read-out: Stability
In short: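 1 mM DMSO stock added to 0.01 M PBS (pH 7.4) or 0.05 M simulated gastric fluid without pepsin (pH 1.5 with HCl); incubated in hybridisation oven; aliquots at 0, 30, 60, 120 min quenched with ice-cold acetonitrile containing internal standard; parent remaining (%) measured.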

Vdss (Rattus norvegicus [2]): 367 mL | Drug metabolism (Rattus norvegicus [3]): Active | inhibition [5]: 100% | remaining at 0.5 h [6]: 100% | IC50 [8]: > 10 µM | remaining at 2 h [9]: 100%
Compound: Cc1c(CC(=O)NCCO[N+](=O)[O-])cc(-c2ccc(S(C)(=O)=O)cc2)n1-c1ccc(F)cc1
Activity (Mus musculus [1]): 63% | Ratio IC50 (J774): > 42 | Activity (Mus musculus [4]): 75% | Activity (Liver): tde | Activity (Mus musculus [7]): 28%
